Assay results: ChEMBL document CHEMBL4359840, “Computationally Driven Structure Optimization, Synthesis, and Biological Evaluation of Imidazole-Based Proprotein Convertase Subtilisin/Kexin 9 (PCSK9) Inhibitors” (J Med Chem, 2019)
One block for each compound: values may come before it. Activity calls are given as the source filed them. No cut-off for these calls is given here.

Experiments:
[1] = target: T1, PCSK9/LDLR (Homo sapiens) (UniProt Q8NBP7+P01130); assay: Inhibition of recombinant His-tagged PCSK9 (unknown origin) binding to recombinant […] AB domain (unknown origin) at 10 uM measured after 2 hrs by ELISA; type: protein assay
T1 sequence (P01130 22-860 partner limits assumed): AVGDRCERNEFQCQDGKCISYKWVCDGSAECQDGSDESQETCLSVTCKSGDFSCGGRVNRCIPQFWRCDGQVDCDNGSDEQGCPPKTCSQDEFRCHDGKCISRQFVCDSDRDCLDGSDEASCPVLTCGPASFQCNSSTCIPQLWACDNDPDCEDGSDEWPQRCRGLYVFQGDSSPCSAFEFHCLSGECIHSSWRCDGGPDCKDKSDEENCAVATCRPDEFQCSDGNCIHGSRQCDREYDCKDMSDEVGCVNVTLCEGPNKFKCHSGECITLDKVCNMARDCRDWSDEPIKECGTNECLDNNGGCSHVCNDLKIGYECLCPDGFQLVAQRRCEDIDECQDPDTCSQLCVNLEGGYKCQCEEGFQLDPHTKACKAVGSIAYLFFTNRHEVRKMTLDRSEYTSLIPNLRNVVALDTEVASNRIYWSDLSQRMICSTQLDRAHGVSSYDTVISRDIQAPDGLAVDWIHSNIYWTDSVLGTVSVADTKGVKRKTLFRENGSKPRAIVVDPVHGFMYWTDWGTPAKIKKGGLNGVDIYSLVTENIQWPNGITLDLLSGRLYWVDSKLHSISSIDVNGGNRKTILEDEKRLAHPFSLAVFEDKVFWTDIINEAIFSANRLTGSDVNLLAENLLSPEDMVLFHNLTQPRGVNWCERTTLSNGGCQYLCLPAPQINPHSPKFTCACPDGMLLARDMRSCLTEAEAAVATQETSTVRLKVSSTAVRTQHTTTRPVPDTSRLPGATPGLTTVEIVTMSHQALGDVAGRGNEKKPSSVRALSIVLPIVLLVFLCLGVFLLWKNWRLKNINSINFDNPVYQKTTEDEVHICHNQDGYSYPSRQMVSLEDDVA
T1 sequence (Q8NBP7 31-152 limits assumed): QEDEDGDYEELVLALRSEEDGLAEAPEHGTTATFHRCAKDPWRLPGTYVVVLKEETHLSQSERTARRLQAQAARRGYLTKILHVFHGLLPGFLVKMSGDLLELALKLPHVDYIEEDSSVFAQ
T1 sequence (Q8NBP7 153-692 limits assumed): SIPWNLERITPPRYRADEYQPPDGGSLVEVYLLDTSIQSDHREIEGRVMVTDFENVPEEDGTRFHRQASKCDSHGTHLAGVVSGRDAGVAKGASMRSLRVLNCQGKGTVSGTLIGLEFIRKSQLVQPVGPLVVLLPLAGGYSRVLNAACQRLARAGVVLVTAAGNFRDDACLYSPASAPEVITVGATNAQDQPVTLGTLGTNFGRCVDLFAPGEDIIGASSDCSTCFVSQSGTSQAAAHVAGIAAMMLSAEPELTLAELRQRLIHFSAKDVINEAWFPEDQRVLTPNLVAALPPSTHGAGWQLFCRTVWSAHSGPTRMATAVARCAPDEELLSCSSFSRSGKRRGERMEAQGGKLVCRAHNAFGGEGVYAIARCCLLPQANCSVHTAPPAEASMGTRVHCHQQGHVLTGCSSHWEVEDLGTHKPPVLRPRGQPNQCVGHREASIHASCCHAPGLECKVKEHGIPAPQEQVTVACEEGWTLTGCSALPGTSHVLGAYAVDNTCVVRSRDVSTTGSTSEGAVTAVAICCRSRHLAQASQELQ
Method in brief: (§1)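 Commercial kit: compound added with His-tagged PCSK9 to wells coated with recombinant LDLR-AB domain. Bound His-PCSK9 quantified by absorbance at 450 nm. Mean ± s.d. of three independent experiments in duplicate.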

[2] = target: T1, PCSK9/LDLR (Homo sapiens); assay: Inhibition of recombinant His-tagged PCSK9 (unknown origin) binding to recombinant […] AB domain (unknown origin) at 100 uM measured after 2 hrs by ELISA relative to control; type: protein assay; method in brief: as §1
[3] = target: T1, PCSK9/LDLR (Homo sapiens); assay: Inhibition of PCSK9 (unknown origin) interaction with LDLR expressed in human HepG2 cells assessed as increase LDLR level on cell membrane at 10 uM measured after 2 hrs by in-cell Western analysis; type: cell-based
[4] = target: T1, PCSK9/LDLR (Homo sapiens); assay: Inhibition of PCSK9 (unknown origin) interaction with LDLR expressed in human HepG2 cells assessed as increase in LDL uptake level at 10 uM measured after 2 hrs by LDL-Dylight 550 dye based fluorescence assay; type: cell-based
PCSK9/LDLR [5] = target: T2, PCSK9/LDLR (Homo sapiens, UniProt Q8NBP7); assay: (§2) Inhibition of recombinant His-tagged PCSK9 (unknown origin) binding to recombinant […] AB domain (unknown origin) measured after 2 hrs by ELISA; type: protein assay; method in brief: as §1
[6] = target: T1, PCSK9/LDLR (Homo sapiens); assay: as §2; type: protein assay; method in brief: as §1
[7] = target: T1, PCSK9/LDLR (Homo sapiens); assay: Inhibition of PCSK9 (unknown origin) interaction with LDLR expressed in human HepG2 cells assessed as LDLR level on cell membrane at 1 uM measured after 2 hrs by in-cell Western analysis (reference value: 30.5 to 47.2%); type: cell-based; set-up: scale not given: the % may be the effect or the level left
[8] = target: T1, PCSK9/LDLR (Homo sapiens); assay: Inhibition of PCSK9 (unknown origin) interaction with LDLR expressed in human HepG2 cells assessed as LDL uptake level at 1 uM measured after 2 hrs by LDL-Dylight 550 dye based fluorescence assay (reference value: 34.8 to 67%); type: cell-based; set-up: scale not given: the % may be the effect or the level left
HepG2 = assay: Cytotoxicity against human HepG2 cells assessed as reduction in cell viability at 0.1 to 10 uM measured after 48 hrs by MTT assay; type: cell-based; settings: hepg2, 48 h
[9] = target: T1, PCSK9/LDLR (Homo sapiens); assay: Inhibition of PCSK9 (unknown origin) interaction with LDLR expressed in human HepG2 cells assessed as LDLR level on cell membrane at 10 uM measured after 2 hrs by in-cell Western analysis (reference value: 30.5 to 47.2%); type: cell-based; set-up: scale not given: the % may be the effect or the level left
[10] = target: T1, PCSK9/LDLR (Homo sapiens); assay: Inhibition of PCSK9 (unknown origin) interaction with LDLR expressed in human HepG2 cells assessed as increase LDLR level on cell membrane measured after 2 hrs by in-cell Western analysis; type: cell-based
[11] = target: T1, PCSK9/LDLR (Homo sapiens); assay: Inhibition of PCSK9 (unknown origin) interaction with LDLR expressed in human HepG2 cells assessed as LDLR level on cell membrane at 0.1 uM measured after 2 hrs by in-cell Western analysis (reference value: 30.5 to 47.2%); type: cell-based; set-up: scale not given: the % may be the effect or the level left
[12] = target: T1, PCSK9/LDLR (Homo sapiens); assay: Inhibition of PCSK9 (unknown origin) interaction with LDLR expressed in human HepG2 cells assessed as LDL uptake level at 10 uM measured after 2 hrs by LDL-Dylight 550 dye based fluorescence assay (reference value: 34.8 to 67%); type: cell-based; set-up: scale not given: the % may be the effect or the level left
[13] = target: T1, PCSK9/LDLR (Homo sapiens); assay: Inhibition of PCSK9 (unknown origin) interaction with LDLR expressed in human HepG2 cells assessed as LDL uptake level at 0.1 uM measured after 2 hrs by LDL-Dylight 550 dye based fluorescence assay (reference value: 34.8 to 67%); type: cell-based; set-up: scale not given: the % may be the effect or the level left
PCSK9/LDLR [14] = target: T2, PCSK9/LDLR; assay: Inhibition of PCSK9 (unknown origin) interaction with LDLR expressed in human HepG2 cells assessed as increase in LDL uptake level measured after 24 hrs by LDL-Dylight 550 dye based fluorescence assay; type: cell-based
Target sequence in this assay (Q8NBP7 31-152 limits assumed): as the sequence (Q8NBP7 31-152 limits assumed) above
Target sequence in this assay (Q8NBP7 153-692 limits assumed): as the sequence (Q8NBP7 153-692 limits assumed) above
Target sequence in this assay (P01130 22-860 partner limits assumed): as the sequence (P01130 22-860 partner limits assumed) above

Compound: CNCCCCCn1cncc1-c1ncc(-c2ncc(-c3ccc(OC)cc3)n2C)n1CCc1ccccc1
IC50 (PCSK9/LDLR [5]): 3.06 µM
inhibition [6]: Dose-dependent effect

Compound: H-LILPKHSDAD-OH
Activity [7]: < 93.9%
Activity [8]: < 104%
IC50 (PCSK9/LDLR [5]): 1.6 µM

Compound: CC(C)C[C@H](C(=O)N1CCN([C@@H](CC(N)=O)C(=O)N[C@@H](CCCNC(=N)N)C(=O)N[C@H]2CCOC2=O)CC1)N1C(=O)N[C@@H](CC(=O)O)C1=O
IC50 (PCSK9/LDLR [5]): 20 to 40 µM

Now from value to compound, other results behind:

inhibition [1]: inactive
inhibition [2]: 18.2%
inhibition [3]: inactive
inhibition [4]: inactive
Compound: COc1ccc(-c2cnc(-c3cncn3Cc3ccccc3)n2C)cc1

Activity [7]: < 101%
Activity [9]: < 102%
inhibition [10]: Dose-dependent effect
Activity [11]: < 77.7%
Activity [8]: < 104%
Activity [12]: 101%
Activity [13]: 63.6%
IC50 (PCSK9/LDLR [5]): 1.38 µM
inhibition [6]: Dose-dependent effect
Compound: CNCCCCCn1cncc1-c1ncc(-c2ncc(-c3ccc(OC)cc3)n2C)n1Cc1ccccc1
Activity (HepG2): Non-Toxic

EC50 (PCSK9/LDLR [14]): 6 µM
Compound: Cn1cncc1-c1ncc(-c2ncc(-c3ncc(-c4ccccc4)n3C)n2C)n1C
